Experimental data as given in ChEMBL document CHEMBL1649062, “Integration of lead optimization with crystallography for a membrane-bound ion channel target: discovery of a new class of AMPA receptor positive allosteric modulators” (J Med Chem, 2011).
In brackets after ≈: the same amount, converted by molar mass.

What was measured:
Cytochrome P450 1A2 = biological target: T1, Cytochrome P450 1A2 (Homo sapiens, UniProt P05177); experiment: Inhibition of human CYP1A2 by fluorescence assay; assay type: ADME
T1 sequence (P05177 whole entry): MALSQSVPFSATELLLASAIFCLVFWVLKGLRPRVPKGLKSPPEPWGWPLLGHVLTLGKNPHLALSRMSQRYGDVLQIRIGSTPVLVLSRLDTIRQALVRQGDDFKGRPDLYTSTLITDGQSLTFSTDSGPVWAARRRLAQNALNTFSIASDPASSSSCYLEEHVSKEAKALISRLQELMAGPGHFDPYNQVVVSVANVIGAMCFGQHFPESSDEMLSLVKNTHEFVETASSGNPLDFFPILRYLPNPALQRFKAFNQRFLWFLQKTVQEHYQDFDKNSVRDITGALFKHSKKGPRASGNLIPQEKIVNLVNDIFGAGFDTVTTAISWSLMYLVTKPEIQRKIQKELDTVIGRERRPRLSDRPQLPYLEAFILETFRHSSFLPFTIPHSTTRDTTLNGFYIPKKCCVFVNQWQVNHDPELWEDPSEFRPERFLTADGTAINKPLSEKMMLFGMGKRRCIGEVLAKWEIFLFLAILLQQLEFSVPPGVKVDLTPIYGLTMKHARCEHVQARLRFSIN
In short: (§1)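 Recombinant human CYP bactosomes (0.1 mg/mL) in 50 mM potassium phosphate pH 7.4, preincubated 10 min at 37 °C with test compound (0.1-10 μM, 7 concentrations) and fluorogenic substrate. Substrates: ethoxyresorufin 0.5 μM (1A2), FCA 50 μM (2C9), BMC 10 μM (2C19), MMC 10 μM (2D6), DEF 1 μM or 7-BQ 25 μM (3A4). Reaction started with NADPH regenerating system; metabolite formation read over 10 min. IC50 from percent of control rate; miconazole control; triplicate.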

[1] = Distribution coefficient, log D of the compound; assay type: physicochemical; conditions: octanol/water
[2] = Kinetic solubility of the compound in phosphate buffered saline of pH 7.4; assay type: physicochemical
In short: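 Kinetic solubility: 10 mM DMSO stock, 5 μL diluted to 100 μL with pH 7.4 phosphate-buffered saline, equilibrated 1 h at room temperature, filtered, filtrate quantified by calibrated flow-injection chemiluminescent nitrogen detection.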

Glutamate receptor 2 [3] = biological target: T2, Glutamate receptor 2 (Homo sapiens, UniProt P42262); experiment: Allosteric modulation of human recombinant GluA2 receptor flip isoform expressed in HEK293 cells assessed as potentiation of glutamate-induced calcium influx by Fluo-4/FLIPR method; assay type: cell-based
T2 sequence (P42262 whole entry, canonical isoform): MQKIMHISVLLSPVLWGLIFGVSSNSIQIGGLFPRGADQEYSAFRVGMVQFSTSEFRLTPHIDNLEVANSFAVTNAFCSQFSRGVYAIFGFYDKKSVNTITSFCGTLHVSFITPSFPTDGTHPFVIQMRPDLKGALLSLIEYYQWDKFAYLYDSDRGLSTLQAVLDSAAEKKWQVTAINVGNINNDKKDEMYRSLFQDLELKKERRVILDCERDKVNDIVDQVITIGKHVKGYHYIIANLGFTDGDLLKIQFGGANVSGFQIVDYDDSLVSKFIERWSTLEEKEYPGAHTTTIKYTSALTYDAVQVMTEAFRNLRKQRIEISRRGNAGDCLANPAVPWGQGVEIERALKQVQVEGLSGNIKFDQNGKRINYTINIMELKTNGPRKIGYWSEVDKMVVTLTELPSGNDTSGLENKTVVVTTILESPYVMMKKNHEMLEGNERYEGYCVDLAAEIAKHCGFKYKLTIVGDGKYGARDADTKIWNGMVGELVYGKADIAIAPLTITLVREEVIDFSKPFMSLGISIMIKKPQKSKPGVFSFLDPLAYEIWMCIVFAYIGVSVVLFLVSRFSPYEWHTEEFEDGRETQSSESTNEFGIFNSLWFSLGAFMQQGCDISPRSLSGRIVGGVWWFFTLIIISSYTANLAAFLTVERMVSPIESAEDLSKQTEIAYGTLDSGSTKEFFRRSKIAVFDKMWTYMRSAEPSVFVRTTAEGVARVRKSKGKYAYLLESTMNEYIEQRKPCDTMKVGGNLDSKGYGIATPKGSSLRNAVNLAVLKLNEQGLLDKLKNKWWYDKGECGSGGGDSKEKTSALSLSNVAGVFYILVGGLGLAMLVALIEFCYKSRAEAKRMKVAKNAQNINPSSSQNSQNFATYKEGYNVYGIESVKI
In short: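 Stable GluA2 flip (unedited) cell line grown in DMEM/F12 with 10% FBS and seeded to confluence 2-3 days before use. Cells washed in HEPES buffer (pH 7.3) and loaded with 2 μM Fluo-4 AM for 60 min at room temperature. On FLIPR, compound was added 5 min before 100 μM glutamate. pEC50 and asymptotic maximum are relative to the maximal response to cyclothiazide, n ≥ 3.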

Cytochrome P450 2C9 = Cytochrome P450 2C9 (Homo sapiens, UniProt P11712); experiment: Inhibition of human CYP2C9 by fluorescence assay; assay type: ADME; in short: as §1
Sequence of Cytochrome P450 2C9 (P11712 whole entry, canonical isoform): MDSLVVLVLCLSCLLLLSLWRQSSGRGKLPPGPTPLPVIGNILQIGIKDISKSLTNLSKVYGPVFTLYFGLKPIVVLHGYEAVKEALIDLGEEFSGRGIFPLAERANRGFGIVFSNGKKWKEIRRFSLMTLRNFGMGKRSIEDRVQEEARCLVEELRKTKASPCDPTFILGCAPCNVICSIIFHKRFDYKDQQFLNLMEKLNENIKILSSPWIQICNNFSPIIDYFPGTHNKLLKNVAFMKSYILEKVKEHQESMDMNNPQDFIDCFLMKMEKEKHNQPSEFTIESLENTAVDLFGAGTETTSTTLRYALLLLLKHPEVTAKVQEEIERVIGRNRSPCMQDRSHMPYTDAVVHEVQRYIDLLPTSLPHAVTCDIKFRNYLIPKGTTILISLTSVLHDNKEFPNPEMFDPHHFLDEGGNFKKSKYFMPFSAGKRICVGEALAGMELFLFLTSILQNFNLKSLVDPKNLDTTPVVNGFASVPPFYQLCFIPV

Glutamate receptor 2 [4] = biological target: T2, Glutamate receptor 2; experiment: Allosteric modulation of human recombinant GluA2 receptor flip isoform expressed in HEK293 cells assessed as potentiation of glutamate-induced calcium influx by Fluo-4/FLIPR method relative to cyclothiazide; assay type: cell-based
In short: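 Stable GluA2 flip (unedited) cells seeded to confluence 2-3 days before assay; washed in HEPES buffer (145 NaCl, 5 KCl, 2 CaCl2, 1 MgCl2, 5.5 glucose, pH 7.3), loaded with 2 μM Fluo4-AM 60 min at room temperature. FLIPR dual addition: compound 5 min before 100 μM glutamate; fluorescence rise expressed against maximal cyclothiazide response, fitted pEC50 and Asym max; n ≥ 3.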

[5] = Clearance in rat at 3 mg/kg, po; assay type: ADME, organism-based; parameters: dose 3 mg/kg, route oral; conditions: in vivo
In short: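 Rats dosed orally at 3 mg/kg; blood sampled via the hepatic portal vein and heart. Estimated clearance derived from in vivo hepatic extraction, taking rat liver blood flow as 85 (mL/min)/kg.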

[6] = AUC ( 0 to t) in rat at 3 mg/kg, po; assay type: ADME, organism-based, Plasma; parameters: dose 3 mg/kg, route oral; conditions: plasma
in vivo = conditions: rat, brain and blood, po, 3 mg/kg
[7] = Cmax in rat at 3 mg/kg, po; assay type: ADME, organism-based; parameters: dose 3 mg/kg, route oral; conditions: in vivo
[8] = Plasma protein binding in rat at 3 mg/kg, po; assay type: ADME, organism-based; parameters: dose 3 mg/kg, route oral; conditions: read-out: PPB (converted)
Brain = experiment: Brain tissue binding in rat at 3 mg/kg, po; assay type: ADME, organism-based; parameters: dose 3 mg/kg, route oral; conditions: in vivo
[9] = Apparent permeability of the compound; assay type: ADME; conditions: not told
In short: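 Artificial membrane permeability: donor holds 10 mM sample in pH 7.05 phosphate buffer with 0.5% hydroxypropylcyclodextrin. Membrane is 1.8% phosphatidylcholine and 1% cholesterol in decane. Donor and acceptor concentrations measured by LCMS after 3 h at room temperature; permeability expressed in nm/s.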

[10] = Inhibition of human CYP450 by fluorescence assay; assay type: ADME
In short: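 Recombinant human CYP1A2, 2C9, 2C19, 2D6 and 3A4 bactosomes (0.1 mg/mL protein) preincubated 10 min at 37 °C in 50 mM potassium phosphate pH 7.4 with test compound (0.1–10 μM, methanol 3–4.5% final) and fluorogenic probe: ethoxyresorufin 0.5 μM (1A2), FCA 50 μM (2C9), BMC 10 μM (2C19), MMC 10 μM (2D6), DEF 1 μM or 7-BQ 25 μM (3A4). NADPH-regenerating system added; fluorescent metabolite read 10 min; rate as % control; IC50 fitted; triplicate.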

Cytochrome P450 2D6 = Cytochrome P450 2D6 (Homo sapiens, UniProt P10635); experiment: Inhibition of human CYP2D6 by fluorescence assay; assay type: ADME; in short: as §1
Sequence of Cytochrome P450 2D6 (P10635 whole entry): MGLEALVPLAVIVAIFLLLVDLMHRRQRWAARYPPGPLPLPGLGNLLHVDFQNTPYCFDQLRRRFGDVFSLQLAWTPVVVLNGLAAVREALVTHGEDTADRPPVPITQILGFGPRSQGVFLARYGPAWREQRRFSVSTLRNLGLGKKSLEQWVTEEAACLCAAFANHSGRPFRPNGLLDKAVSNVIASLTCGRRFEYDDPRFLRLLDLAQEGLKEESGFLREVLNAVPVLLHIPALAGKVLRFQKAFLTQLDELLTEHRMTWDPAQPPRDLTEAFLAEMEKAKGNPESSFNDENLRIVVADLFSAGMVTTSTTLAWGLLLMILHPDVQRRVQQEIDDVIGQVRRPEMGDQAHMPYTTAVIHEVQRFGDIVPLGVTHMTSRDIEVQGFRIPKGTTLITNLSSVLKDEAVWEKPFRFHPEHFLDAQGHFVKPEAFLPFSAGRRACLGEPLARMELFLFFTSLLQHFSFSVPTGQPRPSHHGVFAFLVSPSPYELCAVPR

Cytochrome P450 2C19 = Cytochrome P450 2C19 (Homo sapiens, UniProt P33261); experiment: Inhibition of human CYP2C19 by fluorescence assay; assay type: ADME; in short: as §1
Sequence of Cytochrome P450 2C19 (P33261 whole entry): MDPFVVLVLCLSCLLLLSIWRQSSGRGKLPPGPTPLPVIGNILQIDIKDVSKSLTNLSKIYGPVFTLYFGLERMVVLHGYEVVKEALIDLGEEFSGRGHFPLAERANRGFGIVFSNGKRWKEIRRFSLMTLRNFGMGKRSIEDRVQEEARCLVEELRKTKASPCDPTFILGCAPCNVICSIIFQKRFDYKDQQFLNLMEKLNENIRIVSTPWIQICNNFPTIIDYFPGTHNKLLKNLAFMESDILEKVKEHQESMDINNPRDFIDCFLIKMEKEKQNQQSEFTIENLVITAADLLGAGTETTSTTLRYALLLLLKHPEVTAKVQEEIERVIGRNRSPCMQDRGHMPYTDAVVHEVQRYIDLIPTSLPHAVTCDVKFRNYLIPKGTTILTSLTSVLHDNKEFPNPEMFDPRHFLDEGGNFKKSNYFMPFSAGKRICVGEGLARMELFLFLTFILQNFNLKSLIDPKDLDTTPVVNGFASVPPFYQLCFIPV

[11] = Cmax in rat blood at 3 mg/kg, po; assay type: ADME, organism-based; parameters: dose 3 mg/kg, route oral; conditions: whole blood
[12] = Distribution coefficient, log D of the compound at pH 7.4; assay type: physicochemical; conditions: octanol/water
[13] = AUC (0 to t) in rat blood at 3 mg/kg, po; assay type: ADME, organism-based; parameters: dose 3 mg/kg, route oral; conditions: whole blood
Cytochrome P450 3A4 = Cytochrome P450 3A4 (Homo sapiens, UniProt P08684); experiment: Inhibition of human CYP3A4 by fluorescence assay; assay type: ADME; in short: as §1
Sequence of Cytochrome P450 3A4 (P08684 whole entry): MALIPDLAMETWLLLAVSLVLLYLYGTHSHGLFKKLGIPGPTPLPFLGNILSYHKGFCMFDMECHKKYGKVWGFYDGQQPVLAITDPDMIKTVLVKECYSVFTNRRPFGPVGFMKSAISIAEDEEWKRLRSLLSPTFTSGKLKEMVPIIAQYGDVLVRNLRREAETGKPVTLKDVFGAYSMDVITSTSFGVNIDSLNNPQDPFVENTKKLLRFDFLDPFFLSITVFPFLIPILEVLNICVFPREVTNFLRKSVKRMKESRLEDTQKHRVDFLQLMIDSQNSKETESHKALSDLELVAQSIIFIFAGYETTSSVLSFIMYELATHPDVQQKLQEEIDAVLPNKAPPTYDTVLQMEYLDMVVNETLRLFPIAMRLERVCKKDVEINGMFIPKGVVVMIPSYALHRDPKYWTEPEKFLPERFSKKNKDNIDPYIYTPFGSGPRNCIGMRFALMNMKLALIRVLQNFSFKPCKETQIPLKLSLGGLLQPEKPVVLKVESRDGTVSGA

CC(=O)c1ccc(-n2nc(C(F)(F)F)c3c2CCCC3)cc1
IC50 (Cytochrome P450 1A2): 0.1 µM
logD [1]: 3
solubility kinetic [2]: 13 µg/mL (≈ 42.2 µM)
EC50 (Glutamate receptor 2 [3]): 31.6 µM
IC50 (Cytochrome P450 2C9): 4 µM
Activity (Glutamate receptor 2 [4]): 94%

CN(C)C(=O)Cc1ccc(-n2nc(C(F)(F)F)c3c2CCCC3)cc1
logD [1]: 2.3
CL/F [5]: 47 mL/min/kg
solubility kinetic [2]: 118 µg/mL (≈ 336 µM)
EC50 (Glutamate receptor 2 [3]): 2 µM
AUC(0-t) [6]: 262 ng·h/mL
IC50 (Cytochrome P450 2C9): 7 µM
Kp (in vivo): 2.8
Activity (Glutamate receptor 2 [4]): 107%
Cmax [7]: 260 ng/mL
fraction unbound [8]: 0.022
Brain tissue binding (% bound) (Brain): 98.8%

CC(=O)N(C)Cc1ccc(-n2nc(C(F)(F)F)c3c2CCCC3)cc1
logD [1]: 1.3
EC50 (Glutamate receptor 2 [3]): 2 µM
Activity (Glutamate receptor 2 [4]): 94%

CN(C)S(=O)(=O)c1ccc(-n2nc(C(F)(F)F)c3c2CCCC3)cc1
logD [1]: 3.1
solubility kinetic [2]: 5 µg/mL (≈ 13.4 µM)
EC50 (Glutamate receptor 2 [3]): 20 µM
IC50 (Cytochrome P450 2C9): 2 µM
Activity (Glutamate receptor 2 [4]): 63%

O=S1(=O)CCCN1Cc1ccc(-n2nc(C(F)(F)F)c3c2CCCC3)cc1
Papp [9]: 40 ×10⁻⁶ cm/s
logD [1]: 3.3
CL/F [5]: 41 mL/min/kg
solubility kinetic [2]: 12 µg/mL (≈ 30 µM)
EC50 (Glutamate receptor 2 [3]): 10 µM
AUC(0-t) [6]: 364 ng·h/mL
Kp (in vivo): 2.5
Activity (Glutamate receptor 2 [4]): 118%
Cmax [7]: 136 ng/mL
fraction unbound [8]: 0.032
IC50 [10]: > 10 µM
Brain tissue binding (% bound) (Brain): 99.5%

O=C1CCCN1Cc1ccc(-n2nc(C(F)(F)F)c3c2COCC3)cc1
Papp [9]: 44 ×10⁻⁶ cm/s
IC50 (Cytochrome P450 2D6): > 10 µM
IC50 (Cytochrome P450 1A2): > 10 µM
IC50 (Cytochrome P450 2C19): > 10 µM
solubility kinetic [2]: 123 µg/mL (≈ 337 µM)
EC50 (Glutamate receptor 2 [3]): 5.01 µM
IC50 (Cytochrome P450 2C9): > 10 µM
Cmax [11]: 331 ng/mL
Activity (Glutamate receptor 2 [4]): 116%
logD [12]: 2.6
AUC(0-t) [13]: 824 ng·h/mL
IC50 (Cytochrome P450 3A4): > 10 µM
fraction unbound [8]: 0.057
Brain tissue binding (% bound) (Brain): 94.9%

CC(=O)NCc1ccc(-n2nc(C(F)(F)F)c3c2CCCC3)cc1
solubility kinetic [2]: 47 µg/mL (≈ 139 µM)
EC50 (Glutamate receptor 2 [3]): 1.26 µM
Activity (Glutamate receptor 2 [4]): 79%
IC50 [10]: > 10 µM

CCC(=O)NCc1ccc(-n2nc(C(F)(F)F)c3c2CCCC3)cc1
IC50 (Cytochrome P450 1A2): 3.5 µM
logD [1]: 3.6
solubility kinetic [2]: 62 µg/mL (≈ 176 µM)
EC50 (Glutamate receptor 2 [3]): 2.51 µM
IC50 (Cytochrome P450 2C9): 8 µM
Activity (Glutamate receptor 2 [4]): 98%

O=C(Cc1ccc(-n2nc(C(F)(F)F)c3c2CCCC3)cc1)N1CCCC1
logD [1]: 3.3
CL/F [5]: 55 mL/min/kg
solubility kinetic [2]: 77 µg/mL (≈ 204 µM)
EC50 (Glutamate receptor 2 [3]): 3.16 µM
AUC(0-t) [6]: 166 ng·h/mL
IC50 (Cytochrome P450 2C9): 3 µM
Kp (in vivo): 0.9
Activity (Glutamate receptor 2 [4]): 82%
Cmax [7]: 95 ng/mL
fraction unbound [8]: 0.004
Brain tissue binding (% bound) (Brain): 98.1%

CN(CCc1ccccc1)C(=O)c1ccc(-n2nc(C(F)(F)F)c3c2CCCC3)cc1
logD [1]: 3
IC50 (Cytochrome P450 2C19): 3 µM
solubility kinetic [2]: 57 µg/mL (≈ 133 µM)
EC50 (Glutamate receptor 2 [3]): 39.8 µM
IC50 (Cytochrome P450 2C9): 1 µM
Activity (Glutamate receptor 2 [4]): 84%

CC(C)S(=O)(=O)NCc1ccc(-n2nc(C(F)(F)F)c3c2CCCC3)cc1
logD [1]: 2.8
solubility kinetic [2]: 11 µg/mL (≈ 27.4 µM)
EC50 (Glutamate receptor 2 [3]): 10 µM
Activity (Glutamate receptor 2 [4]): 79%
IC50 [10]: > 10 µM

CN(Cc1ccc(-n2nc(C(F)(F)F)c3c2CCCC3)cc1)S(C)(=O)=O
logD [1]: 3.3
solubility kinetic [2]: 15 µg/mL (≈ 38.7 µM)
EC50 (Glutamate receptor 2 [3]): 20 µM
Activity (Glutamate receptor 2 [4]): 102%
IC50 [10]: > 10 µM

O=C(Cc1ccc(-n2nc(C(F)(F)F)c3c2CCCC3)cc1F)N1CCCC1
logD [1]: 3.7
CL/F [5]: 55 mL/min/kg
solubility kinetic [2]: 41 µg/mL (≈ 104 µM)
EC50 (Glutamate receptor 2 [3]): 1.26 µM
AUC(0-t) [6]: 248 ng·h/mL
IC50 (Cytochrome P450 2C9): 7 µM
Kp (in vivo): 0.3
Activity (Glutamate receptor 2 [4]): 79%
Cmax [7]: 111 ng/mL
fraction unbound [8]: 0.002
Brain tissue binding (% bound) (Brain): 99.4%
